This is an account of results in ChEMBL document CHEMBL4325922, “Restoring Let-7 microRNA Biogenesis Using a Small-Molecule Inhibitor of the Protein-RNA Interaction” (ACS Med Chem Lett, 2018).

Active and inactive are the calls of the source. The rule behind the calls is not given here.

For assay [1], the target named is T1, Protein lin-28 homolog A (Homo sapiens) (UniProt Q9H9Z2).
T1 sequence (whole entry): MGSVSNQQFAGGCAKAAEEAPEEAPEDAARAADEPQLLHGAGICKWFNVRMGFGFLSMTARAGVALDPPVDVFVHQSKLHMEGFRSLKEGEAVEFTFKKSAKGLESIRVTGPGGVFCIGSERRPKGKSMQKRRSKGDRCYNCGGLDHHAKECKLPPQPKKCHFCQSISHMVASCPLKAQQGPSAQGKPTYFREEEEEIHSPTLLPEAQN
Briefly: Inhibition of PreE-let-7a-1-BHQ2 binding to recombinant human N-terminal His6-tagged/Cy3-labelled Lin28a expressed in Escherichia coli Rosetta2 (DE3) pLysS measured after 30 to 60 mins by FRET assay.

Assay [2] concerns the target T1, Protein lin-28 homolog A (Homo sapiens). Briefly: Inhibition of pre-let-7g binding to recombinant human N-terminal His6-tagged Lin28a expressed in Escherichia coli Rosetta2 (DE3) pLysS assessed as increase in dicer-mediated pre-let-7g microRNA maturation at 5 to 10 uM measured after 40 mins by SYBR green2 dye based fluorescence assay.
Assay [3] has the same target. The assay is described as follows: Binding affinity to recombinant human N-terminal His6-tagged Lin28a zinc knuckle domain expressed in Escherichia coli Rosetta2 (DE3) pLysS at 0.625 to 10 uM by surface plasmon resonance analysis. For orientation: Surface plasmon resonance follows binding to a sensor surface in real time, without labels.
For assay [4], the target named is T2, Protein lin-28 homolog B (Homo sapiens) (UniProt Q6ZN17).
T2 sequence (whole entry): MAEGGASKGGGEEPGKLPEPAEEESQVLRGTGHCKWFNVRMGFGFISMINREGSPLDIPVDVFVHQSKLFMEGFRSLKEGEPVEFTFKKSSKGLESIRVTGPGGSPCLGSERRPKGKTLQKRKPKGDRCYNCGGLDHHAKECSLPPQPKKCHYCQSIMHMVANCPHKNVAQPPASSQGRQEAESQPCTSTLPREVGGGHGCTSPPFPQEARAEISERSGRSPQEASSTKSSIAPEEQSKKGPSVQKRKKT
The assay is described as follows: Inhibition of biotinylated-preE-let-7g binding to Lin28b in human JAR cells by pull down assay. The class given is cell-based. The gist of the method:
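5′-Biotinylated preE-let-7g is immobilized on streptavidin beads and incubated with proteome from JAR human choriocarcinoma cells, which express Lin28a and Lin28b. Test compound is present during binding, and target engagement is judged by the proteins pulled down.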

The target in assay [5] is T3, Protein lin-28 homolog A/B (Homo sapiens) (UniProt Q6ZN17+Q9H9Z2). Briefly: Inhibition of Lin28a/Lin28b in human JAR cells assessed as increase in mature let-7a level after 20 hrs by TRIzol dye based qRT-PCR analysis. In kind it is cell-based. Put shortly:
(§1)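 JAR cells (express Lin28a and Lin28b) exposed to compound for 20 h; miRNA levels quantified with U6 snRNA as endogenous control; three or more biological replicates, standard deviation, paired two-tailed t test.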
On the technique in general: Quantitative PCR measures a nucleic acid by following its amplification.

Assay [6] addresses T3, Protein lin-28 homolog A/B (Homo sapiens). The assay is described as follows: Inhibition of Lin28a/Lin28b in human JAR cells assessed as increase in mature let-7b level after 20 hrs by TRIzol dye based qRT-PCR analysis. In kind it is cell-based. The gist of the method: as §1
The target is the same in assay [7]. The assay is described as follows: Inhibition of Lin28a/Lin28b in human JAR cells assessed as increase in mature let-7d level after 20 hrs by TRIzol dye based qRT-PCR analysis. In kind it is cell-based. The gist of the method: as §1
The target is the same in assay [8]. Briefly: Inhibition of Lin28a/Lin28b in human JAR cells assessed as increase in mature let-7i level after 20 hrs by TRIzol dye based qRT-PCR analysis. In kind it is cell-based. Put shortly:
as §1

Assay [9] relates to JAR. The assay is described as follows: Effect on miR-20b level in human JAR cells at 5 to 10 uM after 20 hrs by TRIzol dye based qRT-PCR analysis. In kind it is functional, cell-based. The gist of the method: as §1
The test system of assay [10] is JAR. Briefly: Increase in mature let-7g level in Lin28a/b knockdown human JAR cells at 10 uM after 20 hrs by qRT-PCR analysis. The class given is functional, cell-based. The gist of the method:
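Lin28 knocked-down JAR cells treated for 20 h; let-7 levels measured against U6 snRNA endogenous control; 2 biological replicates.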

In assay [11] the target is T1, Protein lin-28 homolog A (Homo sapiens). The assay is described as follows: Inhibition of Lin28a in human PA1 cells assessed as increase in mature let-7d level at 10 uM after 20 hrs by TRIzol dye based qRT-PCR analysis. The class given is cell-based. Put shortly:
(§2)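 PA-1 ovarian teratocarcinoma cells (express Lin28a) treated for 20 h; let-7 quantified relative to U6 snRNA; 4 biological replicates, standard deviation, paired two-tailed t test.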

Assay [12] has the same target. Briefly: Inhibition of Lin28a in human PA1 cells assessed as increase in mature let-7g level at 10 uM after 20 hrs by TRIzol dye based qRT-PCR analysis. In kind it is cell-based. Put shortly:
as §2

In assay [13] the test system is PA-1. The assay is described as follows: Increase in mature let-7i level in Lin28a CRISPR-Cas9 knockout human PA1 cells at 10 uM after 20 hrs by qRT-PCR analysis. In kind it is functional, cell-based. The gist of the method:
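PA-1 cells with Lin28a fully knocked out by CRISPR/Cas9 editing (clonal lines) treated for 20 h; let-7 levels normalized to U6 snRNA; 2 technical replicates.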

Assay [14] has as its target T3, Protein lin-28 homolog A/B (Homo sapiens). Briefly: Inhibition of Lin28a/Lin28b in human JAR cells assessed as reduction in HMGA2 expression at 5 to 10 uM after 24 hrs by Western blot analysis. The class given is cell-based. Put shortly: (§3)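 Endogenous let-7 target proteins (HMGA2, IMP1, Ras, Lin28a) detected by Western blot in JAR or PA-1 cells after 24 h compound treatment.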

For assay [15] the target is unchanged. The assay is described as follows: Inhibition of Lin28a/Lin28b in human JAR cells assessed as reduction in Ras expression at 5 to 10 uM after 24 hrs by Western blot analysis. In kind it is cell-based. The gist of the method: as §3
On the technique in general: In western blotting, separated proteins are transferred to a membrane and probed.

The target is the same in assay [16]. The assay is described as follows: Inhibition of Lin28a/Lin28b in human JAR cells assessed as reduction in Lin28a expression at 5 to 10 uM after 24 hrs by Western blot analysis. The class given is cell-based. Put shortly: as §3
Assay [17] concerns the target T1, Protein lin-28 homolog A (Homo sapiens). The assay is described as follows: Inhibition of Lin28a in human PA1 cells assessed as reduction in IMP1 expression at 10 uM after 24 hrs by Western blot analysis. In kind it is cell-based. Put shortly: as §3
The target is the same in assay [18]. Briefly: Inhibition of Lin28a in human PA1 cells assessed as reduction in Lin28 expression at 10 uM after 24 hrs by Western blot analysis. The class given is cell-based. Put shortly: as §3
The target of assay [19] is T3, Protein lin-28 homolog A/B (Homo sapiens). The assay is described as follows: Inhibition of Lin28a/Lin28b in human MCF7 cells assessed as reduction in HMGA2 expression at 10 uM after 24 hrs by Western blot analysis. In kind it is cell-based.
Assay [20] has the same target. Briefly: Inhibition of Lin28a/Lin28b in human MCF7 cells assessed as reduction in IMP1 expression at 10 uM after 24 hrs by Western blot analysis. In kind it is cell-based.
Assay [21] concerns JAR. Briefly: Inhibition of sphere formation in human JAR cells at 10 uM after 24 hrs by WST assay. In kind it is functional, cell-based. Put shortly: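 JAR cells are pretreated with compound for 24 h, dissociated to single cells, and equal numbers of viable cells are cultured in sphere-forming media for 12 days. Sphere formation is quantified by WST assay. Three biological replicates, standard deviation, paired two-tailed t test.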

Assay [22] has as its system JAR. The assay is described as follows: Cytotoxicity against human JAR cells after 24 hrs by WST assay. The class given is functional, cell-based.
The test system of assay [23] is PA-1. Briefly: Cytotoxicity against human PA1 cells after 24 hrs by WST assay. In kind it is functional, cell-based.
In assay [24] the target is T3, Protein lin-28 homolog A/B (Homo sapiens). The assay is described as follows: Inhibition of Lin28a/Lin28b in human JAR cells assessed as reduction in HMGA2 expression after 20 hrs by dual-luciferase reporter gene assay.

Regarding `NC(=O)c1c(Nc2ccc(Cl)cc2Cl)[nH]c2c(Cl)ccc(Cl)c2c1=O`, the inhibition result in assay [1], in [4], in assay [5], in [6], in assay [7] and in assay [8] was “Dose-dependent effect” in each case. The inhibition result in [24] is “Dose-dependent effect”. For the same compound, the inhibition result in [2], in assay [11], in [12], in assay [14], in [15] and in assay [16] was “Active” throughout. Moreover, the inhibition result (in assay [17]; in assay [18]; in the assay on JAR [21]) was “Active” throughout. In addition, the outcome (in assay [3]; in the assay on JAR [9]; with JAR [10]; with PA-1 [13]) was inactive. Further, the inhibition result in assay [19] and in assay [20] was “inactive” each time. Besides, the outcome with JAR [22] and in the assay with PA-1 [23] was Active.
